Assay results published in ChEMBL document CHEMBL4706578, “New one-pot synthesis of anti-tuberculosis compounds inspired on isoniazid” (Eur J Med Chem, 2020).
≈ marks a conversion by molar mass, not a printed value.

Key:
[1] = test system: Mycobacterium tuberculosis; assay: Antitubercular activity against Mycobacterium tuberculosis H37Rv assessed as inhibition of microbial growth incubated by measuring turbidity for 5 days by serial microdilution based colorimetric assay; assay type: functional; conditions: 120 h, dose 20 µM, time 5 day
In short: (§1)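 Strains grown in Middlebrook 7H9 with ADS (BSA, dextrose, NaCl) and 1% glycerol. Compounds from 40 mM DMSO stocks were two-fold serially diluted in plate broth. Inoculum was a 1/25 dilution of a mid-log culture at McFarland 1.0, about 10⁶ CFU/well. Plates sealed and held 5 days at 37 °C. MIC is the lowest concentration with no visible turbidity. Rifampicin was the control drug.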

[2] = test system: Mycobacterium tuberculosis; assay: Antimycobacterial activity against Mycobacterium tuberculosis InhA-OE strain assessed as inhibition of microbial growth at 20 uM incubated for 5 days by serial microdilution based colorimetric assay; assay type: functional; conditions: 120 h, time 5 day
[3] = Selectivity index, ratio of CC50 for african green monkey Vero cells to MIC for Mycobacterium tuberculosis H37Rv; assay type: toxicity; conditions: read-out: Selectivity Index
[4] = Cytotoxicity against African green monkey Vero E6 cells assessed as reduction in cell viability incubated for 48 hrs by neutral red assay; assay type: cell-based; conditions: Chlorocebus aethiops
In short: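 Vero kidney […] were seeded at 25,000 cells/well and allowed 24 h before compound was added, then incubated 48 h. Viable cells were read by neutral red uptake. IC50 was taken from log plots of growth inhibition versus concentration. Doxorubicin was the positive control and DMSO the vehicle control.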

[5] = test system: Mycobacterium tuberculosis; assay: Antitubercular activity against Mycobacterium tuberculosis H37Rv under anerobic condition; assay type: functional
[6] = test system: Mycobacterium tuberculosis; assay: Antitubercular activity against Mycobacterium tuberculosis H37Rv under aerobic condition; assay type: functional
[7] = test system: Mycobacterium tuberculosis; assay: Antitubercular activity against Mycobacterium tuberculosis H37Rv; assay type: functional; in short: as §1

| SMILES | MIC [1] [µM] | further results |
| --- | --- | --- |
| COC(=O)/C=C/N(/N=C/C=C(C)C)S(=O)(=O)c1ccc(C)cc1 | 5 | MIC [2]: 10 µM |
| COC(=O)/C=C/N(/N=C/c1ccccc1OC)S(=O)(=O)c1ccc(C)cc1 | 1.25 | selectivity ratio [3]: 9.76; IC50 [4]: > 12.2 µM; MIC [2]: 5 µM |
| COC(=O)/C=C\N(/N=C/C1=CC2CC(C1)C2(C)C)S(=O)(=O)c1ccc(C)cc1 (stereo not drawn) | > 20 |  |
| C/C=C/C=C/C=N/N(/C=C\C(=O)OC)S(=O)(=O)c1ccc(C)cc1 | 20 |  |
| Cc1cc(C)nc(NNC(=O)c2ccccn2)n1 |  | IC90 [5]: 2.02 µg/mL (≈ 8.3 µM); IC90 [6]: 1.51 µg/mL (≈ 6.21 µM); MIC [7]: 6.08 µg/mL (≈ 25 µM) |
| COC(=O)/C=C/N(/N=C/c1ccc([N+](=O)[O-])cc1)S(=O)(=O)c1ccc(C)cc1 | > 20 |  |
| COC(=O)/C=C\N(/N=C/C1=CCCCC1)S(=O)(=O)c1ccc(C)cc1 | > 20 |  |
| COC(=O)/C=C/N(/N=C/c1ccc(OC)c(OC)c1)S(=O)(=O)c1ccc(C)cc1 | > 20 |  |
| COC(=O)/C=C/N(/N=C/c1ccc(-c2ccccc2)cc1)S(=O)(=O)c1ccc(C)cc1 | > 20 |  |
| COC(=O)/C=C/N(/N=C/C1=CCCCC1)S(=O)(=O)c1ccc(C)cc1 | 10 |  |
| COC(=O)/C=C/N(/N=C/c1ccccc1)S(=O)(=O)c1ccc(C)cc1 | 1.25 | selectivity ratio [3]: 10.6; IC50 [4]: > 13.3 µM; MIC [2]: 2.5 µM |
| COC(=O)/C=C/N(/N=C/c1ccccc1C(F)(F)F)S(=O)(=O)c1ccc(C)cc1 | 20 |  |
| C/C=C/C=C/C=N/N(/C=C/C(=O)OC)S(=O)(=O)c1ccc(C)cc1 | 5 | MIC [2]: 10 µM |
| COC(=O)/C=C/N(/N=C/c1ccc[nH]1)S(=O)(=O)c1ccc(C)cc1 | > 20 |  |
| COC(=O)/C=C\N(/N=C/c1ccc([N+](=O)[O-])cc1)S(=O)(=O)c1ccc(C)cc1 | > 20 |  |
| COC(=O)/C=C/N(/N=C/C=C/c1ccc(OC)cc1)S(=O)(=O)c1ccc(C)cc1 | 10 |  |
| COC(=O)/C=C\N(/N=C/c1ccccc1)S(=O)(=O)c1ccc(C)cc1 | 20 |  |

| SMILES | MIC [1] [µM] | further results |
| --- | --- | --- |
| COC(=O)/C=C\N(/N=C/c1ccc(OC)c(OC)c1)S(=O)(=O)c1ccc(C)cc1 | > 20 |  |
| O=C(N/N=C\c1ccco1)c1cc(C23CC4CC(CC(C4)C2)C3)c2ccccc2n1 |  | MIC [7]: 3.12 µg/mL (≈ 7.81 µM) |
| COC(=O)/C=C/N(/N=C/c1ccc2ccccc2c1)S(=O)(=O)c1ccc(C)cc1 | 1.25 | selectivity ratio [3]: 9.28; IC50 [4]: > 11.6 µM; MIC [2]: 2.5 µM |
| COC(=O)/C=C\N(/N=C/C=C/c1ccc(OC)cc1)S(=O)(=O)c1ccc(C)cc1 | > 20 |  |
| COC(=O)/C=C\N(/N=C/c1ccc2ccccc2c1)S(=O)(=O)c1ccc(C)cc1 | 20 |  |
| COC(=O)/C=C\N(/N=C/c1ccc[nH]1)S(=O)(=O)c1ccc(C)cc1 | > 20 |  |
| COC(=O)/C=C/N(/N=C/C1=CC2CC(C1)C2(C)C)S(=O)(=O)c1ccc(C)cc1 (stereo not drawn) | > 20 |  |
| COC(=O)/C=C\N(/N=C/c1ccc(-c2ccccc2)cc1)S(=O)(=O)c1ccc(C)cc1 | > 20 |  |
| COC(=O)/C=C\N(/N=C/c1ccccc1C(F)(F)F)S(=O)(=O)c1ccc(C)cc1 | > 20 |  |
| COC(=O)/C=C\N(/N=C/c1ccc(Br)cc1)S(=O)(=O)c1ccc(C)cc1 | > 20 |  |
| COC(=O)/C=C/N(/N=C/c1ccc(Br)cc1)S(=O)(=O)c1ccc(C)cc1 | > 20 |  |
| COC(=O)/C=C\N(/N=C/c1ccco1)S(=O)(=O)c1ccc(C)cc1 | 20 |  |
| COC(=O)/C=C/N(/N=C/c1ccco1)S(=O)(=O)c1ccc(C)cc1 | 5 | MIC [2]: 10 µM |
| COC(=O)/C=C\N(/N=C/c1ccccc1OC)S(=O)(=O)c1ccc(C)cc1 | > 20 |  |
| NNC(=O)c1ccncc1 [ISONIAZID] | 0.36 | MIC [2]: > 7.3 µM |
| CO[C@H]1/C=C/O[C@@]2(C)Oc3c(C)c(O)c4c(O)c(c(/C=N/N5CCN(C)CC5)c(O)c4c3C2=O)NC(=O)/C(C)=C\C=C\[C@H](C)[C@H](O)[C@@H](C)[C@@H](O)[C@@H](C)[C@H](OC(C)=O)[C@@H]1C [RIFAMPIN] | 0.3 |  |
